Assay results reported in paper PMC10549236 (RSC Chemical Biology, 2023).

Columns and labels:
[1] = tested on: P. aeruginosa PAO1; test: Mouse wound infection model; type: in vivo; details: 2 mg kg^−1 topical twice daily, 48 h post-infection
Procedure, shortened: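 Female BALB/c mice (6–8 weeks, 18–22 g, n = 5 per group) had hair removed and a ~2 mm × 2 mm excisional flank wound made. The wound received ~5 × 10^8 CFU of PBS-washed static overnight PAO1 in 10 μL. Test compound at 2 mg kg−1 in cream was applied topically twice daily; vehicle cream served as control. At 48 h post-infection lesions were excised, homogenised and serially diluted for CFU.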

[2] = tested on: P. aeruginosa; test: Bacterial viability assay; type: cell-based, Pseudomonas aeruginosa
Procedure, shortened: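 Broth dilution in 96-well plates. Test compound at 0.5–6 μg mL−1 in 0.5 μg mL−1 steps was mixed 1:1 by volume with log-phase P. aeruginosa at 10^6 CFU mL−1 and incubated at 37 °C for 22–24 h. Growth was read as OD600, with wells in duplicate.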

[3] = tested on: hitAB gene knockout P. aeruginosa mutant (ΔhitAB); test: Gallium uptake assay by ICP-MS, ΔhitAB mutant; type: cell-based, Pseudomonas aeruginosa; details: 0.16 μM, ICP-MS over time
Procedure, shortened: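 Wild-type and ΔhitAB P. aeruginosa overnight cultures were diluted to OD600 0.1 with 0.16 μM test compound. 5 mL aliquots were taken hourly up to 5 h. Pellets were washed ×3 in PBS with 1 mM EDTA, digested in 70% nitric acid at 60 °C for 2 h, diluted to 2% HNO3 and analysed for gallium by ICP-MS.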

[4] = tested on: pyocyanin; test: Pyocyanin secretion assay; type: cell-based, Pseudomonas aeruginosa; details: 0.08 μM, 20 h
Procedure, shortened: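 P. aeruginosa was cultured with 0.08 μM test compound at 37 °C for about 20 h to OD600 2. Pigment was extracted from about 10 mL of supernatant with chloroform, back-extracted into 0.2 M HCl, and pyocyanin read at A520.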

[5] = tested on: P. aeruginosa established biofilms; test: Biofilm eradication assay; type: cell-based, Pseudomonas aeruginosa; details: 40 μM, third day, 48 h-old biofilm, control = 100%
Procedure, shortened: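 P. aeruginosa was grown in M9 in 6-well plates at 37 °C for 48 h to form mature biofilm. Test compound was then added at 10, 20 or 40 μM and culture continued 2 or 3 days. Wells were PBS-washed ×3, dried, stained with 0.1% crystal violet for 15 min, rinsed, solubilised in 30% acetic acid and read at A595. Untreated was set to 100%; triplicates.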

[6] = tested on: P. aeruginosa biofilm; test: Biofilm inhibition assay; type: cell-based, Pseudomonas aeruginosa; details: 0.08 μM, 48 h, static, versus negative control
[7] = tested on: P. aeruginosa QS system; details: cited from earlier work

Compound: O=[N+]([O-])[O-].O=[N+]([O-])[O-].O=[N+]([O-])[O-].[Ga+3] [Ga(NO3)3]
- Lower number of CFU of P. aeruginosa compared to the control group [1]: 2 log
- IC50 [2]: 3.11 µg/mL
- Gallium uptake rate of ΔhitAB mutant compared to WT [3]: significantly abrogated
- Decrease in pyocyanin secretion [4]: 47%
- Biofilms remained [5]: 30%
- Reduction of biofilm formation [6]: approximately 50%

Compound: O=c1cc(-c2ccccc2)oc2cc(O)cc(O)c12 [Chrysin]
- Activity against P. aeruginosa QS system [7]: antagonists against P. aeruginosa QS system

Compound: O=c1cc(-c2ccccc2)oc2cc(O)c(O)c(O)c12 [Baicalein]
- Activity against P. aeruginosa QS system [7]: antagonists against P. aeruginosa QS system

Compound: O=C1C[C@@H](c2ccc(O)cc2)Oc2cc(O)cc(O)c21 [Naringenin]
- Activity against P. aeruginosa QS system [7]: antagonists against P. aeruginosa QS system
